ChEMBL document CHEMBL4665669, “Novel tertiary sulfonamide derivatives containing benzimidazole moiety as potent anti-gastric cancer agents: Design, synthesis and SAR studies” (Eur J Med Chem, 2019)
Activity calls are given as the source filed them. No cut-off for these calls is given here.

How the values were obtained:
HGC-27 [1] = experiment: Inhibition of Ras/Raf/MEK/ERK signalling pathway in human HGC-27 cells assessed as downregulation of c-Myc expression at 0.5 to 1.5 umol/L after 48 hrs by Western blot analysis; type: cell-based; settings: dose micromol/L 0.5-1.5, time 48.0 hrs
How it was run: (§1)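 Cells treated with graded concentrations or DMSO for 48 h, then harvested and lysed. Lysates denatured, resolved by SDS-PAGE and transferred to nitrocellulose. Membranes blocked with 5% skimmed milk and probed with primary antibodies at 4 °C for 8 h, then with secondary antibodies. Bands detected by ECL.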

MGC-803 [2] = experiment: Induction of apoptosis in human MGC-803 cells assessed as cleavage of PARP at 0.5 to 1.5 umol/L after 48 hrs Western blot analysis; type: functional, cell-based; settings: dose micromol/L 0.5-1.5, time 48.0 hrs
How it was run: (§2)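 Western blot. Cells were treated with compound concentrations or DMSO for 48 h, then lysed, and lysates were denatured, run on SDS-PAGE and transferred to nitrocellulose. After blocking in 5% skimmed milk, membranes were incubated with primary antibodies at 4 °C for 8 h, then secondary antibodies, with ECL detection.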

SGC-7901 [3] = experiment: Induction of apoptosis in human SGC-7901 cells assessed as downregulation of XIAP level at 0.5 to 1.5 umol/L after 48 hrs Western blot analysis; type: functional, cell-based; settings: dose micromol/L 0.5-1.5, time 48.0 hrs; how it was run: as §2
MGC-803 [4] = experiment: Induction of apoptosis in human MGC-803 cells assessed as downregulation of Mcl-1 level at 0.5 to 1.5 umol/L after 48 hrs Western blot analysis; type: functional, cell-based; settings: dose micromol/L 0.5-1.5, time 48.0 hrs; how it was run: as §2
MGC-803 [5] = experiment: Cell cycle arrest at G2 phase in human MGC-803 cells assessed as downregulation of CDK1 level at 0.5 to 1.5 umol/L after 48 hrs by Western blot analysis; type: functional, cell-based; settings: dose micromol/L 0.5-1.5, time 48.0 hrs; how it was run: as §2
HGC-27 [6] = experiment: Inhibition of Ras/Raf/MEK/ERK signalling pathway in human HGC-27 cells assessed as decrease in MEK1 phosphorylation after 48 hrs by Western blot analysis; type: cell-based; settings: dose micromol/L 0.5-1.5, time 48.0 hrs; how it was run: as §1
HGC-27 [7] = experiment: Inhibition of Ras/Raf/MEK/ERK signalling pathway in human HGC-27 cells assessed as decrease in ERK1/2 phosphorylation after 48 hrs by Western blot analysis; type: cell-based; settings: dose micromol/L 0.5-1.5, time 48.0 hrs; how it was run: as §1
SGC-7901 [8] = experiment: Inhibition of Ras/Raf/MEK/ERK signalling pathway in human SGC-7901 cells assessed as downregulation of FoxO3a expression at 0.5 to 1.5 umol/L after 48 hrs by Western blot analysis; type: cell-based; settings: dose micromol/L 0.5-1.5, time 48.0 hrs; how it was run: as §1
MGC-803 [9] = experiment: Induction of apoptosis in human MGC-803 cells assessed as induction of DNA fragmentation at 0.5 to 1.5 umol/L after 48 hrs by imaging analysis; type: functional, cell-based; settings: dose micromol/L 0.5-1.5, time 48.0 hrs
SGC-7901 [10] = experiment: Induction of apoptosis in human SGC-7901 cells assessed as upregulation of NOXA level at 0.5 to 1.5 umol/L after 48 hrs Western blot analysis; type: functional, cell-based; settings: dose micromol/L 0.5-1.5, time 48.0 hrs; how it was run: as §2
SGC-7901 [11] = experiment: Anticancer activity against human SGC-7901 cells assessed as inhibition of cell proliferation after 48 hrs by MTT assay; type: functional, cell-based
How it was run: (§3)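 MTT assay with 48 h compound exposure. MTT solution was then added and incubated 4 h at 37 °C, the supernatant discarded and formazan dissolved in DMSO, with absorbance read at 490 nm. IC50 values were calculated from three independent experiments, reported as mean SD.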

HGC-27 [12] = experiment: Induction of apoptosis in human HGC-27 cells induction of DNA fragmentation at 0.5 to 1.5 umol/L after 48 hrs by imaging analysis; type: functional, cell-based; settings: dose micromol/L 0.5-1.5, time 48.0 hrs
SGC-7901 [13] = experiment: Inhibition of colony formation in human SGC-7901 cells at 0.5 to 1.5 umol/L after 7 days by crystal violet staining based assay; type: functional, cell-based; settings: dose micromol/L 0.5-1.5, time 7.0 day
How it was run: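 5000 cells per well seeded and held 24 h at 37 °C, 5% CO2, then exposed to graded concentrations (0.5, 1, 1.5 µmol/L). After 7 days the medium was removed and wells were washed twice with PBS. Colonies fixed in 4% paraformaldehyde and stained with 0.1% crystal violet.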

[14] = Selectivity index, ratio of IC50 for human GES1 cells to IC50 for human SGC-7901 cells assessed as inhibition of cell proliferation after 48 hrs by MTT assay
How it was run: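 Fold selectivity is the IC50 in GES-1 normal gastric epithelial cells divided by the IC50 in the gastric cancer line (HGC-27, MGC-803 or SGC-7901). Both IC50s come from 48 h exposure, MTT (4 h, 37 °C), DMSO solubilisation and 490 nm absorbance, with three independent experiments.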

MGC-803 [15] = experiment: Cell cycle arrest at G2 phase in human MGC-803 cells assessed as downregulation of Cyclin B level at 0.5 to 1.5 umol/L after 48 hrs by Western blot analysis; type: functional, cell-based; settings: dose micromol/L 0.5-1.5, time 48.0 hrs; how it was run: as §2
PC-3 = experiment: Anticancer activity against human PC-3 cells assessed as inhibition of cell proliferation after 48 hrs by MTT assay; type: functional, cell-based; settings: PC-3, 48 h; how it was run: as §3
SGC-7901 [16] = experiment: Inhibition of Ras/Raf/MEK/ERK signalling pathway in human SGC-7901 cells assessed as effect on RAS level at 0.5 to 1.5 umol/L after 48 hrs by Western blot analysis; type: cell-based; settings: dose micromol/L 0.5-1.5, time 48.0 hrs; how it was run: as §1
HGC-27 [17] = experiment: Induction of apoptosis in human HGC-27 cells assessed as downregulation of c-IAP1 level at 0.5 to 1.5 umol/L after 48 hrs Western blot analysis; type: functional, cell-based; settings: dose micromol/L 0.5-1.5, time 48.0 hrs; how it was run: as §2
MGC-803 [18] = experiment: Induction of apoptosis in human MGC-803 cells assessed as upregulation of NOXA level at 0.5 to 1.5 umol/L after 48 hrs Western blot analysis; type: functional, cell-based; settings: dose micromol/L 0.5-1.5, time 48.0 hrs; how it was run: as §2
HGC-27 [19] = experiment: Induction of apoptosis in human HGC-27 cells assessed as cleavage of PARP at 0.5 to 1.5 umol/L after 48 hrs Western blot analysis; type: functional, cell-based; settings: dose micromol/L 0.5-1.5, time 48.0 hrs; how it was run: as §2
HGC-27 [20] = experiment: Cell cycle arrest at G2 phase in human HGC-27 cells assessed as downregulation of CDK1 level at 0.5 to 1.5 umol/L after 48 hrs by Western blot analysis; type: functional, cell-based; settings: dose micromol/L 0.5-1.5, time 48.0 hrs; how it was run: as §2
MGC-803 [21] = experiment: Inhibition of Ras/Raf/MEK/ERK signalling pathway in human MGC-803 cells assessed as downregulation of c-Myc expression at 0.5 to 1.5 umol/L after 48 hrs by Western blot analysis; type: cell-based; settings: dose micromol/L 0.5-1.5, time 48.0 hrs; how it was run: as §1
HGC-27 [22] = experiment: Induction of apoptosis in human HGC-27 cells assessed as downregulation of Mcl-1 level at 0.5 to 1.5 umol/L after 48 hrs Western blot analysis; type: functional, cell-based; settings: dose micromol/L 0.5-1.5, time 48.0 hrs; how it was run: as §2
SGC-7901 [23] = experiment: Induction of apoptosis in human SGC-7901 cells assessed as downregulation of Mcl-1 level at 0.5 to 1.5 umol/L after 48 hrs Western blot analysis; type: functional, cell-based; settings: dose micromol/L 0.5-1.5, time 48.0 hrs; how it was run: as §2

IC50 (SGC-7901 [11]; SGC-7901, 48 h): 2.3 µM
IC50 (PC-3): 3.34 µM
Compound: COc1cc(N(Cc2nc3ccccc3[nH]2)S(=O)(=O)c2ccc(C)cc2)cc(OC)c1OC
inhibition (HGC-27 [1]): Active
Activity (MGC-803 [2]): Active
Activity (SGC-7901 [3]): Active
Activity (MGC-803 [4]): Active
Activity (MGC-803 [5]): Active
inhibition (HGC-27 [6]): Dose-dependent effect
inhibition (HGC-27 [7]): Dose-dependent effect
inhibition (SGC-7901 [8]): Active
Activity (MGC-803 [9]): Active
Activity (SGC-7901 [10]): Active
Activity (SGC-7901 [11]): Dose-dependent effect
Activity (HGC-27 [12]): Active
inhibition (SGC-7901 [13]): Active
Ratio IC50 [14]: 6.6
Activity (MGC-803 [15]): Active
inhibition (SGC-7901 [16]): inactive
Activity (HGC-27 [17]): Active
Activity (MGC-803 [18]): Active
Activity (HGC-27 [19]): Active
Activity (HGC-27 [20]): Active
inhibition (MGC-803 [21]): Active
Activity (HGC-27 [22]): Active
Activity (SGC-7901 [23]): Active
